The values that follow come from ChEMBL document CHEMBL1137758, “Biphenyl C-cyclopropylalkylamides: New scaffolds for targeting estrogen receptor beta” (Bioorg Med Chem Lett, 2009).

The source made the active and inactive calls. No cut-off for these calls is given here.

Test [1] in a line: Selectivity for ERbeta over ERalpha.
Test [2] has as its target T1, Estrogen receptor (Homo sapiens, UniProt P03372).
T1 sequence (P03372 whole entry): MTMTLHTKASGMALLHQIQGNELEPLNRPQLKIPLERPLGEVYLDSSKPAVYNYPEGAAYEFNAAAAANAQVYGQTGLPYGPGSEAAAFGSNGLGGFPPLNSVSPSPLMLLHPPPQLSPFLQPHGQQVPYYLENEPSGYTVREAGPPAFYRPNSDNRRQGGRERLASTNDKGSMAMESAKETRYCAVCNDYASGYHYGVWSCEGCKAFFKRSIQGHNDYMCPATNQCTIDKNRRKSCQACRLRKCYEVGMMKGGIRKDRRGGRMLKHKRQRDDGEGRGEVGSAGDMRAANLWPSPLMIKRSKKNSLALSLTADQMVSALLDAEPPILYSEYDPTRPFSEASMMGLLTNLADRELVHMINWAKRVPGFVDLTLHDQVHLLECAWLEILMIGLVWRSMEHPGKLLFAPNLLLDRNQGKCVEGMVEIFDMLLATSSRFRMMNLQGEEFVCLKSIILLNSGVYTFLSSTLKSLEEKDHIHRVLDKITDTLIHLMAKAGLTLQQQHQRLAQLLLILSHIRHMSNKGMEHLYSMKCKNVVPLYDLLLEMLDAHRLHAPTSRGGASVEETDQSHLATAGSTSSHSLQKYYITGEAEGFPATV
The test can be described thus: Displacement of fluorescein-labeled estradiol from human recombinant ERalpha by fluorescence polarization assay. (In general: Fluorescence polarisation rises when a labelled molecule tumbles more slowly, as on binding a larger partner.)

In test [3] the target is T2, Estrogen receptor beta (Homo sapiens, UniProt Q92731). The test can be described thus: Displacement of fluorescein-labeled estradiol from human recombinant ERbeta by fluorescence polarization assay. In outline: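 ER (15 nM) was incubated with Fluormone ES2 (1 nM) and serially diluted compound in DMSO (1% v/v) in duplicate. Polarization was read after 2 h (ex 485/em 530 nm). […] Values are means of three experiments.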

A short description of test [4]: Selectivity for ERalpha over ERbeta.
Test [5] concerns MCF7. The experiment in a line: Cytotoxicity against estradiol-stimulated human MCF7 cells expressing ERalpha and ERbeta at 25 uM after 6 days by MTS assay. It counts as functional, cell-based. The gist of the method:
(§1)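 MCF-7 cells (an earlier passage expressing ERα and ERβ, or the later-passage ATCC variant expressing only ERα) were seeded at 4×10^3 cells/well in phenol red-free RPMI-1640 with 10% charcoal-dextran stripped FBS and left to adhere overnight. […] MTS/PMS read-out was A490 minus A630 after 2 h. Day-0 cells were set to 0% growth and E2-stimulated day-6 growth to 100%.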
Background: Tetrazolium dyes change colour on reduction, which living cells bring about.

Test [6] deals with MCF7. The experiment in a line: cells. The note with it: Homo sapiens, MCF7, 144 h.
Test [7] deals with MCF7. The experiment in a line: cells. The following applies: Homo sapiens, MCF7, 144 h. This is another data set of the same source.
Test [8] relates to MCF7. The experiment in a line: Cytotoxicity against estradiol-stimulated human MCF7 cells expressing ERalpha at 25 uM after 6 days by MTS assay. It counts as functional, cell-based. In outline: as §1
Test [9] concerns MDA-MB-231. The test can be described thus: Growth inhibition of estrogen receptor deficient human MDA-MB-231 cells at 3.2 nM to 50 uM after 72 hrs by MTS assay. It counts as functional, cell-based. In outline: (§2)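 Cells were plated at 1×10^3 cells/well in phenol red-free RPMI-1640 with 10% FBS and left to adhere 72 h. Agents were given over 3.2 nM to 50 µM for 72 h. Cell density was read by MTS dye reduction, A490 with A630 background subtracted.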

Test [10] concerns MDA-MB-231. The experiment in a line: Cytotoxicity against estrogen receptor deficient human MDA-MB-231 cells at 25 uM after 72 hrs by MTS assay. The format is functional, cell-based. In outline:
as §2

Test [11] addresses T2, Estrogen receptor beta. The experiment in a line: Displacement of fluorescein-labeled estradiol from human recombinant ERbeta at 1 uM by fluorescence polarization assay.
The target of test [12] is T2, Estrogen receptor beta. The experiment in a line: Displacement of fluorescein-labeled estradiol from human recombinant ERbeta at 5 uM by fluorescence polarization assay.
The target of test [13] is T3, Estrogen receptor (Homo sapiens) (UniProt P03372).
T3 sequence (whole entry): T1 sequence (P03372 whole entry)
The experiment in a line: Displacement of fluorescein-labeled estradiol from human recombinant ERalpha at 1 uM by fluorescence polarization assay.

In test [14] the target is T2, Estrogen receptor beta. The experiment in a line: Displacement of fluorescein-labeled estradiol from human recombinant ERbeta at 0.2 uM by fluorescence polarization assay.
Test [15] concerns the target T3, Estrogen receptor (Homo sapiens). The experiment in a line: Displacement of fluorescein-labeled estradiol from human recombinant ERalpha at 0.2 uM by fluorescence polarization assay.
Test [16] shares this target. The experiment in a line: Displacement of fluorescein-labeled estradiol from human recombinant ERalpha at 5 uM by fluorescence polarization assay.

T2 sequence (Q92731 whole entry): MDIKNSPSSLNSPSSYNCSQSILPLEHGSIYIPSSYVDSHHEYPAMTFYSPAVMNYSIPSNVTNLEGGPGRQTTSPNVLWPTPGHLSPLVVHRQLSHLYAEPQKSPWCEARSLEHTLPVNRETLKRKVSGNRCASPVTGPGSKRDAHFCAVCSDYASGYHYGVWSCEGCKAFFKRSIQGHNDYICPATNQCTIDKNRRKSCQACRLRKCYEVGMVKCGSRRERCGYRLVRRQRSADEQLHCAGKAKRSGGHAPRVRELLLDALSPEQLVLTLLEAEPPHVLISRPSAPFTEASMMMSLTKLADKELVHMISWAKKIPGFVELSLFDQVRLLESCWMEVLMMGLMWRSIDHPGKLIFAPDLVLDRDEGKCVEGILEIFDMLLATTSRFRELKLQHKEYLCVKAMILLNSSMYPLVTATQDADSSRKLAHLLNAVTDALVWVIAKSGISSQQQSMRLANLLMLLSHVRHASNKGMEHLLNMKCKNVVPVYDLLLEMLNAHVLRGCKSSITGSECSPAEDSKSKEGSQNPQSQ

`O/N=C/c1ccc(-c2ccc(O)cc2)cc1F` had a fold change (FC) in [1] of 11. Further, the IC50 amounted to 795 nM in [2] (read-out: IC50) and 32.3 nM in test [3].

In turn, `CCCc1c(-c2ccc(O)cc2)nn(-c2ccc(O)cc2)c1-c1ccc(O)cc1` gave a fold change (FC) in test [4] of 410.

As for `CCCC[C@@H]1C[C@H]1[C@@H](N)c1ccc(-c2ccc(O)cc2)cc1F.Cl` (relative stereo), the outcome in [5], in [8] and in test [10] was Active. The GI50 was 51700 nM in test [6] and 1200 nM in test [7]. The IC50 result in [2] is “Not Active”; in [3], 15000 nM. The “growth inhibition (GI)” value in [9] was “inactive”.

On to `O=C(c1ccc(OCCN2CCCCC2)cc1)c1c(-c2ccc(O)cc2)sc2cc(O)ccc12`, for which the outcome in test [5], in [8] and in test [10] was Active. The “growth inhibition (GI)” value in test [9] was “inactive”.

For the molecule `CCCC[C@@H]1C[C@H]1[C@@H](NC(=O)c1ccccc1)c1ccc(-c2ccc(O)cc2)cc1F` (relative stereo), the outcome in [5], in [8] and in [10] was Active. The same molecule returned a GI50 in [7] of 4100 nM. Moreover, the IC50 in test [2] (read-out: IC50) was greater than 100000 nM; in test [3] it was 2050 nM. In test [9], the “growth inhibition (GI)” value was “inactive”.

For the molecule `Cc1cc(-c2ccc(O)c(F)c2)ccc1/C=N/O`, the fold change (FC) in test [1] amounted to 43.

`C=C(CCCC)[C@@H](NC(=O)C(C)(C)C)c1ccccc1`: the Activity in test [11] is -12%; in test [12], -4%; in [13], 13%; in test [14], -10%; in test [15], -67%; in test [16] it was 13%.

For orientation: IC50 means the concentration needed to halve the response being measured. Usually GI50 stands for the concentration at which growth is held to half of that of the control. A high value points to less potent growth inhibition.
